Assays:
[1] = target: T1, GLUT1 (Homo sapiens, UniProt P11166); test: rapafucin 3D microarray screen with GLUT1-containing cell lysate; type: binding; conditions: hit when SBR greater than 3; GLUT1-containing HEK293T lysate
T1 sequence (P11166 1-492): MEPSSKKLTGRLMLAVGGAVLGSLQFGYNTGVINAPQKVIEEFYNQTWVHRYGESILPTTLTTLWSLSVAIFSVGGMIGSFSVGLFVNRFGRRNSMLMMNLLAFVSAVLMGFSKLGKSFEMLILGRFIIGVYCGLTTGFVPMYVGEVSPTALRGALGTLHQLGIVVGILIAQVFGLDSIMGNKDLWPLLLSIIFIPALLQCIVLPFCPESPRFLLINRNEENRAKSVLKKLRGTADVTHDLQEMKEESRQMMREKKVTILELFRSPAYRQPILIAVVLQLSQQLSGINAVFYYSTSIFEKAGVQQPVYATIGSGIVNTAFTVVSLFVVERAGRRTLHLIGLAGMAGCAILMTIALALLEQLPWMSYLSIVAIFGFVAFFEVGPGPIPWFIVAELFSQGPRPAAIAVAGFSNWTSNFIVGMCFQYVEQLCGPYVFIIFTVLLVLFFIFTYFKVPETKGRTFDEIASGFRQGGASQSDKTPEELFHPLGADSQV
Method in brief: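 HEK293T cells stably overexpressing GLUT1 gave a detergent-solubilised lysate. This was incubated on rapafucin arrays printed on a diazirine 3D copolymer surface (PEGMA:DMAEMA 8:2; ATRP initiator:propionyl bromide 1:100). Unbound protein was washed off, and bound GLUT1 was detected with anti-GLUT1 antibody plus Cy5 secondary on a microarray scanner. BAY-876 served as positive control.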

[2] = target: T2, DLD-1 GLUT1 knock out (for GLUT3) (Homo sapiens, UniProt P11169); test: [3H]-2DG uptake in DLD-1 GLUT1 knock out cells; type: cell-based; conditions: DLD-1 GLUT1 knock out vs wild type
T2 sequence (P11169 1-496): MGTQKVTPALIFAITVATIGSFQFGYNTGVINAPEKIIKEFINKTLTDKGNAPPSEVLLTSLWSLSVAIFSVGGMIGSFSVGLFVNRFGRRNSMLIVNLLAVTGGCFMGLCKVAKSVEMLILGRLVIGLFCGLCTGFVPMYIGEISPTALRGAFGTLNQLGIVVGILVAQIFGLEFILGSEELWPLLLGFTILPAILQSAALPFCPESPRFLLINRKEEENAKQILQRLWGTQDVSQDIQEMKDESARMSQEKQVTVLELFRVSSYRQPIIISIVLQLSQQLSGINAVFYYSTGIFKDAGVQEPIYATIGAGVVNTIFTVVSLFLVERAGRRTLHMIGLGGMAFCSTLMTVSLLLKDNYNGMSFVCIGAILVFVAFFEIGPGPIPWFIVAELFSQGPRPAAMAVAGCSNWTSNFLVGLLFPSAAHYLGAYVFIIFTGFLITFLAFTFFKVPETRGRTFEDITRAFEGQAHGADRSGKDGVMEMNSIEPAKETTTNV
Method in brief: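 Isogenic DLD-1 lines were run in parallel: wild type (GLUT1) and GLUT1 knockout (GLUT3). Each was treated with test compound, BAY-876 (GLUT1-specific reference) or cytochalasin B (non-specific GLUT inhibitor), then [3H]-2DG uptake was assessed.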

[3] = test system: MCF-7 cells; test: FKBP ligand competition in [3H]-2DG uptake assay in MCF-7 cells; type: cell-based, human; conditions: 20 μM with 100nM of RgA
Method in brief: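 MCF-7 cells were exposed to test compound at 100 nM together with 20 μM FK506, 20 μM rapamycin, or their combinations, with each agent also given alone. [3H]-2DG uptake was then measured to test whether excess FKBP-binding ligands antagonise inhibition of glucose uptake.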

| Structure (SMILES) | signal-to-background ratio (SBR), positive hit on 3D rapafucin microarray [1] | inhibitory activity on [3H]-2DG uptake in GLUT1 knock out cells [2] | effect on the inhibitory activity of RgA in the [3H]-2DG uptake assay [3] |
| --- | --- | --- | --- |
| Cc1c(NC(=O)c2cc(C(N)=O)nc3cc(F)ccc23)c(C(F)(F)F)nn1Cc1ccc(C#N)cc1 [BAY-876] | identified | lost its inhibitory activity |  |
| C=CC[C@@H]1/C=C(\C)C[C@H](C)C[C@H](OC)[C@H]2O[C@@](O)(C(=O)C(=O)N3CCCC[C@H]3C(=O)O[C@H](/C(C)=C/[C@@H]3CC[C@@H](O)[C@H](OC)C3)[C@H](C)[C@@H](O)CC1=O)[C@H](C)C[C@@H]2OC [FK506] |  |  | negligible effect |
| C=C1[C@@H](C)[C@H]2[C@H](Cc3ccccc3)NC(=O)[C@]23OC(=O)/C=C/[C@H](O)CCC[C@@H](C)C/C=C/[C@H]3[C@@H]1O [cytochalasin B] |  | maintained its inhibitory activity |  |
| CO[C@H]1C[C@@H]2CC[C@@H](C)[C@@](O)(O2)C(=O)C(=O)N2CCCC[C@H]2C(=O)O[C@H]([C@H](C)C[C@@H]2CC[C@@H](O)[C@H](OC)C2)CC(=O)[C@H](C)/C=C(\C)[C@@H](O)[C@@H](OC)C(=O)[C@H](C)C[C@H](C)/C=C/C=C/C=C/1C [rapamycin] |  |  | negligible effect |

— paper PMC6861656 (Angewandte Chemie (International ed. in English), 2019)
